Source: ChEMBL document CHEMBL2375290, “Nonclassical antifolates, part 3: synthesis, biological evaluation and molecular modeling study of some new 2-heteroarylthio-quinazolin-4-ones” (Eur J Med Chem, 2013)
pIC50: −log10 of the molar value. In brackets after ≈: the same amount, converted by molar mass.

Assays:
Micrococcus luteus = experiment: Antimicrobial activity against Micrococcus luteus at 200 ug after 24 hrs by agar disc diffusion method; format: functional; conditions: read-out: DIZ
Staphylococcus aureus = experiment: Antimicrobial activity against Staphylococcus aureus at 200 ug after 24 hrs by agar disc diffusion method; format: functional; conditions: read-out: DIZ
Bacillus subtilis [1] = experiment: Antimicrobial activity against Bacillus subtilis at 200 ug after 24 hrs by agar disc diffusion method; format: functional; conditions: read-out: DIZ
Pseudomonas aeruginosa = experiment: Antimicrobial activity against Pseudomonas aeruginosa at 200 ug after 24 hrs by agar disc diffusion method; format: functional; conditions: read-out: DIZ
Dihydrofolate reductase = target: T1, Dihydrofolate reductase (Bos taurus, UniProt P00376); experiment: Inhibition of bovine DHFR after 2 mins by spectrophotometry
T1 sequence (P00376 whole entry): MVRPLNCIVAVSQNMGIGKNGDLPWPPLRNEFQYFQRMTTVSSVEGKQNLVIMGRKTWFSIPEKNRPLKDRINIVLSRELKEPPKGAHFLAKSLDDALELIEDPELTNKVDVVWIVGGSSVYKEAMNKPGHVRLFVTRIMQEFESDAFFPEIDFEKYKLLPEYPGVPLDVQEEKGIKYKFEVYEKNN

Escherichia coli = experiment: Antimicrobial activity against Escherichia coli at 200 ug after 24 hrs by agar disc diffusion method; format: functional; conditions: read-out: DIZ
CAKI-1 = experiment: Cytotoxicity against human Caki1 cells at 10 uM after 48 hrs by coulter counter analysis; format: functional; conditions: CAKI-1, 48 h, read-out: GI
RPMI-8226 = experiment: Cytotoxicity against human RPMI8226 cells at 10 uM after 48 hrs by coulter counter analysis; format: functional; conditions: RPMI-8226, 48 h, read-out: GI
A549 = experiment: Cytotoxicity against human A549/ATCC cells at 10 uM after 48 hrs by coulter counter analysis; format: functional; conditions: A549, 48 h, read-out: GI
SF-295 = experiment: Cytotoxicity against human SF295 cells at 10 uM after 48 hrs by coulter counter analysis; format: functional; conditions: SF-295, 48 h, read-out: GI
SNB-75 = experiment: Cytotoxicity against human SNB75 cells at 10 uM after 48 hrs by coulter counter analysis; format: functional; conditions: SNB-75, 48 h, read-out: GI
MDA-MB-435 = experiment: Cytotoxicity against human MDA-MB-435 cells at 10 uM after 48 hrs by coulter counter analysis; format: functional; conditions: MDA-MB-435, 48 h, read-out: GI
SR = experiment: Cytotoxicity against human SR cells at 10 uM after 48 hrs by coulter counter analysis; format: functional; conditions: read-out: GI
RXF 393 = experiment: Cytotoxicity against human RXF393 cells at 10 uM after 48 hrs by coulter counter analysis; format: functional; conditions: RXF 393, 48 h, read-out: GI
NCI-H226 = experiment: Cytotoxicity against human NCI-H226 cells at 10 uM after 48 hrs by coulter counter analysis; format: functional; conditions: NCI-H226, 48 h, read-out: GI
A498 = experiment: Cytotoxicity against human A498 cells at 10 uM after 48 hrs by coulter counter analysis; format: functional; conditions: A498, 48 h, read-out: GI
HL-60(TB) = experiment: Cytotoxicity against human HL-60(TB) cells at 10 uM after 48 hrs by coulter counter analysis; format: functional; conditions: HL-60, 48 h, read-out: GI
[2] = Cytotoxicity against human EKVX cells at 10 uM after 48 hrs by coulter counter analysis; format: functional; conditions: read-out: GI
NCI-H522 = experiment: Cytotoxicity against human NCI-H522 cells at 10 uM after 48 hrs by coulter counter analysis; format: functional; conditions: NCI-H522, 48 h, read-out: GI
OVCAR-4 = experiment: Cytotoxicity against human OVCAR4 cells at 10 uM after 48 hrs by coulter counter analysis; format: functional; conditions: OVCAR-4, 48 h, read-out: GI
MCF7 = experiment: Cytotoxicity against human MCF7 cells at 10 uM after 48 hrs by coulter counter analysis; format: functional; conditions: MCF7, 48 h, read-out: GI
SNB-19 = experiment: Cytotoxicity against human SNB19 cells at 10 uM after 48 hrs by coulter counter analysis; format: functional; conditions: SNB-19, 48 h, read-out: GI
UO-31 = experiment: Cytotoxicity against human UO31 cells at 10 uM after 48 hrs by coulter counter analysis; format: functional; conditions: UO-31, 48 h, read-out: GI
PC-3 = experiment: Cytotoxicity against human PC3 cells at 10 uM after 48 hrs by coulter counter analysis; format: functional; conditions: PC-3, 48 h, read-out: GI
Malme-3M = experiment: Cytotoxicity against human MALME-3M cells at 10 uM after 48 hrs by coulter counter analysis; format: functional; conditions: read-out: GI
SK-MEL-5 = experiment: Cytotoxicity against human SK-MEL-5 cells at 10 uM after 48 hrs by coulter counter analysis; format: functional; conditions: SK-MEL-5, 48 h, read-out: GI
T47D = experiment: Cytotoxicity against human T47D cells at 10 uM after 48 hrs by coulter counter analysis; format: functional; conditions: read-out: GI
SN12C = experiment: Cytotoxicity against human SN12C cells at 10 uM after 48 hrs by coulter counter analysis; format: functional; conditions: read-out: GI
MDA-MB-231 = experiment: Cytotoxicity against human MDA-MB-231 cells at 10 uM after 48 hrs by coulter counter analysis; format: functional; conditions: MDA-MB-231, 48 h, read-out: GI
Hs-578T = experiment: Cytotoxicity against human Hs578T cells at 10 uM after 48 hrs by coulter counter analysis; format: functional; conditions: read-out: GI
IGROV-1 = experiment: Cytotoxicity against human IGROV1 cells at 10 uM after 48 hrs by coulter counter analysis; format: functional; conditions: IGROV-1, 48 h, read-out: GI
MOLT-4 = experiment: Cytotoxicity against human MOLT4 cells at 10 uM after 48 hrs by coulter counter analysis; format: functional; conditions: MOLT-4, 48 h, read-out: GI
NCI-H23 = experiment: Cytotoxicity against human NCI-H23 cells at 10 uM after 48 hrs by coulter counter analysis; format: functional; conditions: NCI-H23, 48 h, read-out: GI
CCRF-CEM = experiment: Cytotoxicity against human CCRF-CEM cells at 10 uM after 48 hrs by coulter counter analysis; format: functional; conditions: read-out: GI
[3] = Cytotoxicity against human NCI-ADR-RES cells at 10 uM after 48 hrs by coulter counter analysis; format: functional; conditions: read-out: GI
LOX IMVI = experiment: Cytotoxicity against human LOXIMVI cells at 10 uM after 48 hrs by coulter counter analysis; format: functional; conditions: read-out: GI
UACC-62 = experiment: Cytotoxicity against human UACC62 cells at 10 uM after 48 hrs by coulter counter analysis; format: functional; conditions: UACC-62, 48 h, read-out: GI
Bacillus subtilis [4] = experiment: Antimicrobial activity against Bacillus subtilis after 24 hrs by micro-dilution susceptibility method; format: functional
In short: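 Broth microdilution in Müller-Hinton broth against S. aureus IFO 3060, B. subtilis IFO 3007, E. coli IFO 3301 and P. aeruginosa IFO 3448. These are the same standard strains used in the disc-diffusion primary screen. Compounds were solubilized in DMSO. MIC recorded as the minimal inhibitory concentration.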

## Cc1ccc2nc(Sc3cc([N+](=O)[O-])ccc3C(=O)O)n(-c3ccccc3)c(=O)c2c1
Micrococcus luteus
  zone of inhibition at 200 µg/disc: 8 mm
Staphylococcus aureus
  zone of inhibition at 200 µg/disc: 8 mm
Bacillus subtilis [1]
  zone of inhibition at 200 µg/disc: 8 mm
Pseudomonas aeruginosa
  zone of inhibition at 200 µg/disc: 8 mm
Dihydrofolate reductase
  pIC50: 5.00
Escherichia coli
  zone of inhibition at 200 µg/disc: 8 mm

## Nc1ncc(Sc2nc3ccc(Cl)cc3c(=O)n2Cc2ccccc2)s1
CAKI-1
  inhibition of growth at 10 µM: 25.6%
RPMI-8226
  inhibition of growth at 10 µM: 18.9%
A549
  inhibition of growth at 10 µM: < 10%
SF-295
  inhibition of growth at 10 µM: 16.6%
SNB-75
  inhibition of growth at 10 µM: 10.7%
MDA-MB-435
  inhibition of growth at 10 µM: < 10%
Micrococcus luteus
  zone of inhibition at 200 µg/disc: 8 mm
SR
  inhibition of growth at 10 µM: < 10%
RXF 393
  inhibition of growth at 10 µM: < 10%
NCI-H226
  inhibition of growth at 10 µM: 17.1%
A498
  inhibition of growth at 10 µM: 11.2%
HL-60(TB)
  inhibition of growth at 10 µM: < 10%
Staphylococcus aureus
  zone of inhibition at 200 µg/disc: 16 mm
[2]
  inhibition of growth at 10 µM: 11.9%
NCI-H522
  inhibition of growth at 10 µM: 16%
OVCAR-4
  inhibition of growth at 10 µM: 13.8%
MCF7
  inhibition of growth at 10 µM: < 10%
Bacillus subtilis [1]
  zone of inhibition at 200 µg/disc: 18 mm
SNB-19
  inhibition of growth at 10 µM: < 10%
Pseudomonas aeruginosa
  zone of inhibition at 200 µg/disc: 8 mm
UO-31
  inhibition of growth at 10 µM: 14.8%
PC-3
  inhibition of growth at 10 µM: 28.2%
Malme-3M
  inhibition of growth at 10 µM: 10.8%
SK-MEL-5
  inhibition of growth at 10 µM: < 10%
T47D
  inhibition of growth at 10 µM: 10.4%
SN12C
  inhibition of growth at 10 µM: < 10%
MDA-MB-231
  inhibition of growth at 10 µM: 11.2%
Dihydrofolate reductase
  pIC50: 5.70
Hs-578T
  inhibition of growth at 10 µM: < 10%
IGROV-1
  inhibition of growth at 10 µM: 12%
Escherichia coli
  zone of inhibition at 200 µg/disc: 15 mm
MOLT-4
  inhibition of growth at 10 µM: 16.8%
NCI-H23
  inhibition of growth at 10 µM: < 10%
CCRF-CEM
  inhibition of growth at 10 µM: 13.7%
[3]
  inhibition of growth at 10 µM: < 10%
LOX IMVI
  inhibition of growth at 10 µM: 14.9%
UACC-62
  inhibition of growth at 10 µM: 14.4%

## O=C(O)c1ccc([N+](=O)[O-])cc1Sc1nc2ccc(Cl)cc2c(=O)n1-c1ccccc1
Bacillus subtilis [4]
  MIC: 4 µg/mL (≈ 8.81 µM)
Micrococcus luteus
  zone of inhibition at 200 µg/disc: 8 mm
Staphylococcus aureus
  zone of inhibition at 200 µg/disc: 14 mm
Bacillus subtilis [1]
  zone of inhibition at 200 µg/disc: 20 mm
Pseudomonas aeruginosa
  zone of inhibition at 200 µg/disc: 8 mm
Dihydrofolate reductase
  pIC50: 5.00
Escherichia coli
  zone of inhibition at 200 µg/disc: 8 mm

## CCOC(=O)c1nc(N)sc1Sc1nc2cc(OC)c(OC)cc2c(=O)n1-c1ccccc1
Micrococcus luteus
  zone of inhibition at 200 µg/disc: 8 mm
Staphylococcus aureus
  zone of inhibition at 200 µg/disc: 8 mm
Bacillus subtilis [1]
  zone of inhibition at 200 µg/disc: 8 mm
Pseudomonas aeruginosa
  zone of inhibition at 200 µg/disc: 8 mm
Dihydrofolate reductase
  pIC50: 6.52
Escherichia coli
  zone of inhibition at 200 µg/disc: 8 mm

## CCOC(=O)c1nc(N)sc1Sc1nc2ccc(Cl)cc2c(=O)n1-c1ccccc1
Micrococcus luteus
  zone of inhibition at 200 µg/disc: 8 mm
Staphylococcus aureus
  zone of inhibition at 200 µg/disc: 8 mm
Bacillus subtilis [1]
  zone of inhibition at 200 µg/disc: 8 mm
Pseudomonas aeruginosa
  zone of inhibition at 200 µg/disc: 8 mm
Dihydrofolate reductase
  pIC50: 5.52
Escherichia coli
  zone of inhibition at 200 µg/disc: 8 mm

## O=C(O)c1ccc([N+](=O)[O-])cc1Sc1nc2ccc(Cl)cc2c(=O)n1Cc1ccccc1
Micrococcus luteus
  zone of inhibition at 200 µg/disc: 8 mm
Staphylococcus aureus
  zone of inhibition at 200 µg/disc: 8 mm
Bacillus subtilis [1]
  zone of inhibition at 200 µg/disc: 15 mm
Pseudomonas aeruginosa
  zone of inhibition at 200 µg/disc: 8 mm
Dihydrofolate reductase
  pIC50: 5.10
Escherichia coli
  zone of inhibition at 200 µg/disc: 8 mm
